# In the library only some 3.5% were active in any assay of this set; here they are far more common.
# MrgX1 PAM = positive allosteric modulators of MrgX1, primary screen, HEK293 cells, Fluo-4 calcium flux; FDSS; stronger effect = higher value; 310,000 compounds, 0.63% hits; Mas-related G-protein coupled receptor member X1 (Homo sapiens), Q96LB2; B-score at 10 µM;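 active = plate-corrected calcium response at least 3 library SD above typical, normal starting fluorescence, not activating the receptor alone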;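 also: compound read alongside a low EC10 to EC30 dose of BAM8-22 agonist; peak minus trough fluorescence over baseline measured at the second addition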
# Target sequence (Q96LB2 whole entry, looked up): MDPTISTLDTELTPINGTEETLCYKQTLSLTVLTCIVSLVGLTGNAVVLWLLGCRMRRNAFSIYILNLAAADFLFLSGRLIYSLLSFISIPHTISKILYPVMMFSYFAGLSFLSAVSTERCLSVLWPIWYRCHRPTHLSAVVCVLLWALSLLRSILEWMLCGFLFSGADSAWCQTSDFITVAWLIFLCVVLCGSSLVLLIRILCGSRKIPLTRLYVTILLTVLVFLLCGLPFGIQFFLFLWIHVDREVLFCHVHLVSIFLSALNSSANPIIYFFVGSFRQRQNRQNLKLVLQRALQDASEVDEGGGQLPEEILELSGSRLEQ
# RGS4 act = RGS4 potentiators or activators, primary screen, cell-based, HEK293 M3R inducible RGS4, calcium flux. carbachol calcium flux Fluo4; stronger effect = lower value. B-score at 10 µM. 310,000 compounds, 0.92% hits. AID 463111, 2010;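 active = B-score of the integrated calcium signal more than 4 SD below the library mean, with starting fluorescence not abnormally high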;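 also: negative B-score means reduced calcium response which marks RGS4 activation or potentiation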
#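 test system = HEK293 cells with stable M3R and inducible RGS4 | schedule = recording 10 s baseline at 1 Hz, 100 s post-agonist | technique = Fluo4-AM (2 µM) calcium-flux fluorescence, kinetic read | measure = Agonist-evoked peak-minus-minimum fluorescence over baseline, integrated ratio, B score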
# MrgX1 antag = antagonists of human MrgX1 receptor, primary screen, HEK293 cells, Fluo-4 calcium flux. Mas-related G-protein coupled receptor member X1 (Homo sapiens), Q96LB2. B-score at 10 µM. AID 588676, 2011. 310,000 compounds, 1.3% hits. BAM8-22 antagonism; stronger effect = lower value;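 active = calcium-response B-score plate-corrected more than 3 library SD below zero, starting fluorescence within 5 deviations, no agonist response on first addition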;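 also: peak minus trough fluorescence over baseline after final BAM8-22 challenge near maximal dose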
# MrgX1 agonist = agonists of human MrgX1 receptor, primary screen, HEK293 cells, Fluo-4 calcium flux; Mas-related G-protein coupled receptor member X1 (Homo sapiens), Q96LB2; Fluo-4 calcium fluorescence, agonist mode; stronger effect = higher value; B-score at 10 µM; 310,000 compounds, 0.44% hits; AID 588627, 2011;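 active = calcium response B-score plate-corrected fluorescence ratio at least 3 library SD, with starting fluorescence B-score inside 5 SD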
#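 Test system: Stable human MrgX1 HEK293 cell line | Schedule: Overnight plating before 1 h dye loading | Read-out basis: Baseline-normalised fluorescence change ratio, B-scored | Detection: Kinetic calcium dye fluorescence, Fluo-4 NW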
# RGS4 inh = RGS4 inhibitors, primary screen, cell-based, HEK293 M3R inducible RGS4, calcium flux; 310,000 compounds, 0.45% hits; Regulator of G-protein signaling 4 (Homo sapiens), P49798; Fluo-4 calcium flux; stronger effect = higher value; triggered by carbachol at its EC20; B-score at 10 µM;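 active = B-score, a plate-corrected calcium signal, over three deviations above library mean, with baseline fluorescence within five deviations of library mean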;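 also: RGS4 expression induced by doxycycline in cells with stable M3 receptor; B-score is computed from the integrated fluorescence ratio over baseline after carbachol; higher B-score means a larger calcium signal and so more RGS4 inhibition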
# Target sequence (P49798 whole entry, looked up): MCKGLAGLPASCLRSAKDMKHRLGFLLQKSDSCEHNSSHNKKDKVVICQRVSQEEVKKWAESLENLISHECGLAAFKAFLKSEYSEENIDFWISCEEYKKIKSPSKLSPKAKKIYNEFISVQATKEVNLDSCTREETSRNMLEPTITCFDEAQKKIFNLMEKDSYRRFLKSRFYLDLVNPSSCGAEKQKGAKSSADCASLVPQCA
# * marks the source's active call; other numbers are inactive results; i = inactive; . = no result given.
SMILES,MrgX1 PAM,RGS4 act,MrgX1 antag,MrgX1 agonist,RGS4 inh
COc1ccc(S(=O)(=O)N2CCc3ccccc32)cc1C(=O)OCC(=O)c1c(N)n(C)c(=O)n(C)c1=O,i,-9.6*,i,i,i
Cc1cc(C2=NNC(=NCCc3ccccc3)SC2)c(C)n1CC1CCCO1 (stereo not drawn),i,i,i,45*,i
CCc1ccccc1NC(=O)CSc1nnc(Cn2nnc3ccccc32)n1C,i,-7.5*,i,i,i
Fc1ccc2[nH]c3c(N4CCN(C5CCCCC5)CC4)ncnc3c2c1,i,-7.6*,i,i,i
CCOC(=O)C1(CCCc2ccccc2)CCN(C2CCN(C(C)=O)CC2)CC1,i,i,i,i,i
CN1CCN(CCCNC(=O)c2ccc(/C=C3\Oc4ccccc4N(Cc4ccccc4F)C3=O)cc2)CC1,i,-8.3*,i,i,i
CSc1cccc(CN2CCCC(C(=O)Nc3cccc(-n4cccn4)c3)C2)c1 (stereo not drawn),i,-7.3*,i,i,i
Nc1nc(F)nc2c1ncn2[C@@H]1O[C@H](CO)[C@@H](O)[C@@H]1O,i,i,i,i,i
O=C(NCc1ccc(Cl)cc1)C1CCC(=O)N(C2CCCCCC2)C1 (stereo not drawn),i,i,i,i,i
Fc1cccc(Cl)c1CNC(c1ccccc1)c1ccccc1,i,-7*,i,i,i
CCO/C([O-])=N/c1sn[n+](C)c1C,i,i,-5.3*,i,i
CCN1c2ccccc2NC2C1C(C(C)=O)C(=O)N2c1ccc(Cl)cc1 (stereo not drawn),i,i,-5.1*,i,i
COc1ccc(/C=C2/NC(=O)CNC2=O)cc1,i,i,i,i,i
O=C1Nc2ccccc2/C1=C/c1cnc(-c2ccccc2)[nH]1,i,-7*,i,i,i
Nc1nonc1-n1nnc(C(=O)N/N=C/c2ccc(OCc3ccccc3F)cc2)c1CNc1ccccc1,i,i,i,i,i
Nn1c(SCC(=O)Nc2ccc(OC(F)F)cc2)nnc1-c1ccco1,i,i,i,i,i
COc1cc(O)c(CCC(=O)c2ccc(OC)c(OC)c2)c(OC)c1,i,i,i,i,i
Cc1cc(C(=O)N2CCN(C(c3ccccc3)c3ccccc3)CC2)no1,i,i,i,i,i
O=C1/C(=C\c2c(NCCOCCO)nc3ccccn3c2=O)SC(=S)N1Cc1ccco1,i,i,-15*,i,i
Cc1ccc(NC(=O)Nc2cccc([N+](=O)[O-])c2)cc1F,i,i,-6.1*,i,i
Cc1cc(C)cc(NC(=O)CSc2nc(N)c(NC(=O)c3ccc(Br)o3)c(=O)[nH]2)c1,i,i,i,i,i
COc1cc(C(=O)NCc2nnc(SCC(=O)N3CCCc4ccccc43)o2)cc(OC)c1OC,i,i,i,i,i
CNc1nnc(-c2ccncc2)s1,i,i,i,i,i
COc1cccc(CSc2ccc(S(=O)(=O)N3CCOCC3)cc2C(=O)NCC2CCCO2)c1OC (stereo not drawn),i,i,i,i,i
COc1cccc2sc(N(CCN(C)C)C(=O)c3ccc4c(c3)CCCC4)nc12,6.7*,i,i,i,i
SMILES,MrgX1 PAM,RGS4 act,MrgX1 antag,MrgX1 agonist,RGS4 inh
CCc1ccc(CNC(=O)C2CCC(=O)N(CCc3ccc(Cl)cc3)C2)nc1 (stereo not drawn),i,i,i,i,i
COc1cc(N/C(N)=N/c2nc(C)cc(C)n2)cc(OC)c1,i,i,i,i,i
COc1cc2c(cc1OC)CN(C(=O)c1cc(S(=O)(=O)N3CCOCC3)ccc1C)CC2,i,i,i,i,i
CCOC(=O)C1CCCN(C(c2ccccn2)c2c(C)[nH]c3ccccc23)C1 (stereo not drawn),i,-8.4*,i,i,i
COC(=O)c1ccc(/C=C2\CCn3c2nc2cc(C(=O)O)ccc2c3=O)cc1,i,i,i,i,i
CCOc1ccc(S(=O)(=O)NC(Cc2cnc[nH]2)C(=O)O)cc1 (stereo not drawn),i,i,-4.9*,i,i
O=C(NNc1c2ccccc2nc2ccccc12)c1ccccc1O,i,i,i,i,i
C=CCSc1nc2c(c(C3CC=CCC3)c1C#N)CCC2 (stereo not drawn),i,i,i,i,i
COc1cc(OC)cc(C(=O)NNC(=O)NC2CCCCC2)c1,i,i,-7*,i,i
CN(Cc1ccccc1F)Cc1cc(=O)oc2cc(O)c(Cl)cc12,i,i,i,i,i
O=C(c1ccco1)N(Cc1ccc([N+](=O)[O-])cc1)c1ccc(Cl)cc1,i,i,i,i,i
COc1ccc(OCC(=O)Nc2c(C(=O)N(CCN(C)C)Cc3ccco3)oc3ccccc23)cc1,i,i,-5.1*,i,i
CC1CCc2c(sc(NC(=O)CSc3ncn[nH]3)c2C#N)C1 (stereo not drawn),i,i,i,i,i
CCCCCCc1cc2cc(C(=O)NCc3ccccc3)c(=N)oc2cc1O,7*,i,i,i,i
COC(=O)c1ccc(C)c(NC(=O)CCNC(=O)c2ccc([N+](=O)[O-])cc2)c1,i,i,i,i,i
CC(C)C(C(=O)Nc1ccncc1)c1ccc(Cl)cc1 (stereo not drawn),i,i,-4.6*,i,i
CCCCSc1nnc(CSc2ncccn2)n1C,i,i,i,i,i
O=c1oc2ccccc2cc1-c1csc(NN=C2CCCCC2)n1,i,-7.5*,i,i,i
Nc1nc(N2CCCCC2)nc2ccccc12,i,-7.2*,i,i,i
Cc1nn(CC(=O)NCc2ccco2)c(C)c1[N+](=O)[O-],i,i,i,i,i
C=CCn1c(CSc2ccc(C)cc2)n[nH]c1=S,i,i,i,i,i
C#CCOCCOCCOCCNc1nc(N2CCN(C(=O)CCCCCCCCCCNC(=O)[C@H]([C@@H](C)CC)n3cc(CCCCCN)nn3)CC2)nc(N2CCN(C(=O)CCCCCCCCCCNC(=O)[C@H]([C@@H](C)CC)n3cc(CCCCN=C(N)N)nn3)CC2)n1,i,.,i,81*,.

# Screening data from PubChem BioAssay.
